ChEMBL document CHEMBL3120083, “Discovery of N-[4-[6-tert-butyl-5-methoxy-8-(6-methoxy-2-oxo-1H-pyridin-3-yl)-3-quinolyl]phenyl]methanesulfonamide (RG7109), a potent inhibitor of the hepatitis C virus NS5B polymerase” (J Med Chem, 2014)
In brackets after ≈: the same amount, converted by molar mass.

What was measured:
Hepatitis C virus [1] = experiment: Antiviral activity against Hepatitis C virus genotype 1a H77 infected in human 2209-23 cells after 72 hrs by luciferase reporter gene assay; format: functional, organism-based, Hepacivirus hominis; settings: genotype 1a H77, 2209-23, 72 h
[2] = Inhibition of N-terminal 6xHis-tagged Hepatitis C virus genotype 1b Con1 NS5B polymerase containing 21-amino acid deletion at C-terminus expressed in Escherichia coli using radiolabeled UTP as substrate after 2 hrs by scintillation counting analysis; design: species or system Hepatitis C virus (isolate Con1)
Procedure, shortened: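 GT-1b Con1 NS5B polymerase (NS5B570n-Con1) activity assay run with RNA template at 3 nM and enzyme at 3 nM. IC50 reported in nM.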

[3] = Thermodynamic solubility of the compound; format: physicochemical; settings: read-out: Therm_solubility
Hepatitis C virus [4] = experiment: Ratio of EC50 for Hepatitis C virus genotype 1b Con1 in presence of human serum to EC50 for Hepatitis C virus genotype 1b Con1; format: functional, Hepacivirus hominis, isolate Con1
Hepatitis C virus [5] = experiment: Antiviral activity against Hepatitis C virus genotype 1b Con1 infected in human 2209-23 cells after 72 hrs by luciferase reporter gene assay in presence of 40% human serum; format: functional, organism-based, Hepacivirus hominis; settings: isolate Con1, 2209-23, 72 h
Hepatitis C virus [6] = experiment: Antiviral activity against Hepatitis C virus genotype 1a H77 infected in human 2209-23 cells after 72 hrs by luciferase reporter gene assay in presence of 40% human serum; format: functional, organism-based, Hepacivirus hominis; settings: genotype 1a H77, 2209-23, 72 h
Hepatitis C virus [7] = experiment: Ratio of EC50 for Hepatitis C virus genotype 1a H77 in presence of human serum to EC50 for Hepatitis C virus genotype 1a H77; format: functional, Hepacivirus hominis
Hepatitis C virus [8] = experiment: Antiviral activity against Hepatitis C virus genotype 1b Con1 infected in human 2209-23 cells after 72 hrs by luciferase reporter gene assay; format: functional, organism-based, Hepacivirus hominis; settings: isolate Con1, 2209-23, 72 h
Procedure, shortened: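 Stable GT-1b Con1 subgenomic replicon cell line expressing a renilla luciferase reporter, used as the readout of inhibition. EC50 from luciferase signal, n 2.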

[9] = Ratio of EC50 for Hepatitis C virus genotype 1a H77 to EC50 for Hepatitis C virus genotype 1b Con1; format: functional
Hepatocyte [10] = experiment: Intrinsic clearance in rat hepatocytes assessed per 10^6 cells; format: ADME, cell-based
Procedure, shortened: (§1)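 Suspended hepatocytes (about 1.0×10^6 cells/mL) in Williams' medium E with glutamine, antibiotics, insulin, dexamethasone and 10% FCS, 37 °C, 5% CO2, shaken at 900 rpm. Compound at 0.1–10.0 μM. Stopped with methanol plus internal standard at 2–180 min. Parent remaining by LC/MS/MS peak area ratio, in duplicate.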

Hepatocyte [11] = experiment: Intrinsic clearance in human hepatocytes assessed per 10^6 cells; format: ADME, cell-based; procedure, shortened: as §1

| Structure (SMILES) | EC50 (Hepatitis C virus [1]) [nM] | EC90 (Hepatitis C virus [5]) [nM] | EC90 (Hepatitis C virus [6]) [nM] | EC50 (Hepatitis C virus [8]) [nM] | other results |
| --- | --- | --- | --- | --- | --- |
| Cc1ccc(-c2cc(C(C)(C)C)cc3cc(N4CCCC(CNS(C)(=O)=O)C4)cnc23)c(=O)[nH]1 (centres undefined) | > 1000 | – | – | – | IC50 [2]: 625 nM; solubility thermodynamic [3]: 66 µg/mL (≈ 137 µM) |
| COc1c(C(C)(C)C)cc(N2CCC(=O)NC2=O)c2ncc(-c3ccc(NS(C)(=O)=O)cc3)cc12 | 4.6 | 20 | 48 | 3.2 | Ratio EC50 (Hepatitis C virus [4]): 1.7; EC50 (Hepatitis C virus [5]): 3.5 nM; EC50 (Hepatitis C virus [6]): 10 nM; Ratio EC50 (Hepatitis C virus [7]): 1.7; Ratio EC50 [9]: 1.4 |
| COc1c(C2(C(F)F)CC2)cc(-n2ccc(=O)[nH]c2=O)c2ncc(-c3ccc(NS(C)(=O)=O)cc3)cc12 | 95 | – | – | 16 | CLH (Hepatocyte [10]): 1.7 uL/min/10^6 cells; CLH (Hepatocyte [11]): 0.1 uL/min/10^6 cells |
| CC(C)(C)c1nc(-n2ccc(=O)[nH]c2=O)c2ccc(-c3ccc(NS(C)(=O)=O)cc3)cc2n1 | 17 | – | – | – | – |
| COc1c(C(C)(C)C)cc(-n2ccc(=O)[nH]c2=O)c2ncc(-c3ccc(NS(C)(=O)=O)cc3)cc12 | 7.2 | 29 | 123 | 3.2 | Ratio EC50 (Hepatitis C virus [4]): 1.7; EC50 (Hepatitis C virus [5]): 5.6 nM; EC50 (Hepatitis C virus [6]): 16 nM; CLH (Hepatocyte [10]): 20 uL/min/10^6 cells; Ratio EC50 (Hepatitis C virus [7]): 1.7; CLH (Hepatocyte [11]): 7.9 uL/min/10^6 cells; Ratio EC50 [9]: 2.2 |
| COc1c(C(C)(C)C)cc(-c2ccc(C)[nH]c2=O)c2ncc(CCCCNS(C)(=O)=O)cc12 | > 1000 | – | – | – | solubility thermodynamic [3]: 168 µg/mL (≈ 356 µM) |
| COc1c(C(F)(F)F)cc(-n2ccc(=O)[nH]c2=O)c2ncc(-c3ccc(NS(C)(=O)=O)cc3)cc12 | 821 | – | – | 57 | CLH (Hepatocyte [10]): 1.8 uL/min/10^6 cells; CLH (Hepatocyte [11]): 1.5 uL/min/10^6 cells |
| COc1c(C(C)(C)C)cc(-c2cn(C)c(=O)[nH]c2=O)c2ncc(-c3ccc(NS(C)(=O)=O)cc3)cc12 | 3 | – | – | 1.5 | – |
| COc1c(C(C)(C)C)cc(-c2cc(F)c[nH]c2=O)c2ncc(-c3ccc(NS(C)(=O)=O)cc3)cc12 | 3.8 | – | – | 3.5 | – |
| COc1c(/C=C/c2ccc(NS(C)(=O)=O)cc2)cc(-c2cc(F)c[nH]c2=O)cc1C(C)(C)C | – | 128 | 531 | – | – |
| COc1c(C(C)(C)C)cc(-c2ccc[nH]c2=O)c2ncc(-c3ccc(NS(C)(=O)=O)cc3)cc12 | 5.2 | 47 | 25 | 3.1 | Ratio EC50 (Hepatitis C virus [4]): 0.8; EC50 (Hepatitis C virus [5]): 11 nM; EC50 (Hepatitis C virus [6]): 4 nM; Ratio EC50 (Hepatitis C virus [7]): 0.8; Ratio EC50 [9]: 1.7 |
